# pPAFAH FP inh = pPAFAH (human) enzyme inhibition. 1.5% of 330,000 active. inhibition, % at 3.39 µM. recombinant pPAFAH, FP-rhodamine probe fluorescence polarization;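 active = inhibition above the mean inhibition across the screen plus 3 SD, cut at about 25% in these data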;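 also: inhibitors block binding of the rhodamine activity-based probe so polarization drops; 0% = enzyme with DMSO and 100% = wells lacking pPAFAH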
# Target sequence (Q13093 whole entry, looked up): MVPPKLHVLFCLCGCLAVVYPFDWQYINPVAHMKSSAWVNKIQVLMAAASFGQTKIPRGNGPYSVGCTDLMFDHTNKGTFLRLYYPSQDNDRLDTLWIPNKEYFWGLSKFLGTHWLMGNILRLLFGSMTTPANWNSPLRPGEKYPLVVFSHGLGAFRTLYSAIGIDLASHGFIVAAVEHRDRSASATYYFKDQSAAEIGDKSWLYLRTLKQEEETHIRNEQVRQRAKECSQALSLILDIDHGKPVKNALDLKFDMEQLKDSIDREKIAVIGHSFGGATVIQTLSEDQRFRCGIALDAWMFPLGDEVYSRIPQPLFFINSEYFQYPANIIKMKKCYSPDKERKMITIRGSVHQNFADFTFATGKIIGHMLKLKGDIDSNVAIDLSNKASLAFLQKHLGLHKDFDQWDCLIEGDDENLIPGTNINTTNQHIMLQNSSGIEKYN
# ABHD4 inh = inhibitors of mouse ABHD4. Q8VD66. purified mABHD4, FP-Rh probe fluorescence polarization. inhibition, % at 8.92 µM. 0.54% of 370,000 active;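 active = inhibition exceeding the mean over every tested compound plus 3 SD, cut at about 30% in these data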;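 also: 0% = plate median of compound wells and 100% = S159A mutant with DMSO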
#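 Doses – 8.92 µM, single dose · Material – wild-type mouse ABHD4 protein · Replication – single well per compound (singlicate) · Measure – percent inhibition of probe binding, normalized to plate controls · Schedule – 45 min compound pre-incubation plus 60 min probe step, 25 °C · Detection – fluorescence polarization with parallel and perpendicular emission, 525/598 nm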
# HTRA1 inh = inhibitors of human serine peptidase HTRA1; recombinant HTRA1, FP-rhodamine activity-based probe, fluorescence polarization; inhibition, % at 5.96 µM; 0.5% of 340,000 active; in the data active = inhibition above about 36%;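 also: 0% = enzyme with DMSO and 100% = wells lacking enzyme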
# TCR-CD3 inh = human TCR-CD3 binding inhibition. 0.37% of 360,000 active. inhibition, % at 9.4 µM. AID 651800. TAMRA-labeled TCR probe fluorescence, biochemical; in the data active = inhibition above about 19%;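 also: recombinant mutant TCR 2C K166C tagged with TAMRA read by polarization; 0% = receptor in buffer alone and 100% = receptor with positive control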
# SIAE primary = blocks human sialic acid acetylesterase | AID 1053197 | inhibition, % at 9.66 µM | 0.69% of 370,000 active | SIAE FP-Rh probe binding, fluorescence polarization | Q9HAT2;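 active = inhibition above a cutoff: mean of compounds within the control limits plus 3 SD of those, cut at about 17% in these data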;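 also: 0% = plate median of compound wells and 100% = probe without SIAE protein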
# pPAFAH confirm = confirmation of human plasma PAF acetylhydrolase (pPAFAH) inhibitors; shares compounds with pPAFAH FP inh; recombinant pPAFAH, FP-Rh probe fluorescence polarization; inhibition, % at 3.39 µM; 72% of 2,300 active;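 active = mean inhibition of the triplicate above the hit cutoff set for the earlier primary screen, cut at about 25% in these data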;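 also: 0% = enzyme with DMSO and 100% = wells lacking pPAFAH enzyme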
# HTRA1 conf = HTRA1 (human) inhibition, confirmation; shares compounds with HTRA1 inh; recombinant HTRA1, FP-rhodamine activity-based probe, fluorescence polarization; inhibition, % at 5.96 µM; 66% of 1,600 active;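 active = mean inhibition over three repeats above a set limit taken from the earlier primary screen, cut at about 37% in these data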;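 also: 0% = HTRA1 with DMSO and 100% = wells lacking HTRA1; inhibitors block probe binding so polarization drops and inhibition rises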
# Numbers without * were called inactive; nt = no result given. Rows were chosen to be rich in hits. Some 2.3% of all compounds tested hit in one or more screens of this group.
SMILES,pPAFAH FP inh,ABHD4 inh,HTRA1 inh,TCR-CD3 inh,SIAE primary,pPAFAH confirm,HTRA1 conf
CCOC(=O)CNC(=O)c1ccc(C)cc1,0,4,2,-4,-3,nt,nt
O=C(O)C1Nc2c(Cl)cc(Cl)cc2C2C=CCC12 (stereo not drawn),81*,nt,55*,nt,nt,43*,49*
COc1ccc(C(=O)/C=C2\C(=O)Nc3ccc(Br)cc32)cc1,nt,12,-49,-3,6,nt,nt
O=C(O)C1Nc2c(Cl)cc(Cl)c(Cl)c2C2C=CCC12 (stereo not drawn),41*,18,42*,8,10,33*,38*
CCCCn1c(SCC(=O)c2ccc(O)c(O)c2)nc2ccsc2c1=O,42*,nt,59*,nt,nt,88*,61*
O=C1c2ccccc2-c2onc3ccc(NCc4ccco4)c1c23,82*,nt,117*,nt,nt,104*,108*
O=C(N/N=C/c1ccc(-c2ccc(S(=O)(=O)Nc3ncccn3)cc2)o1)c1cc2ccccc2cc1O,78*,1,57*,18,10,76*,66*
Cc1ccccc1NC(=O)CSc1nnc(-c2ccco2)c(-c2ccco2)n1,45*,nt,43*,nt,nt,21,16
Cc1nc(N)sc1N=Nc1ccccc1C(F)(F)F,42*,9,40*,-2,-2,30*,30
NNc1nc(C(F)(F)F)nc2ccccc12,4,5,-3,1,6,nt,nt
O=[N+]([O-])c1ccc(NCCCO)c(S(=O)(=O)N2CCOCC2)c1,3,1,3,4,0,nt,nt
CCc1ccc(S(=O)(=O)/N=C2\C=C(Nc3ccc(O)cc3)C(=O)c3ccccc32)cc1,35*,nt,78*,nt,nt,33*,80*
Cc1cc(C)c(S(=O)(=O)/N=C2\C=C(Nc3ccc(C(=O)O)cc3)C(=O)c3ccccc32)c(C)c1,42*,71*,60*,3,18*,40*,52*
O=[N+]([O-])c1ccccc1N/N=C/c1cccc(O)c1O,50*,23,48*,-5,-15,14,36
CCOC(=O)c1c(C)[nH]c(C2=NNC(=Nc3ccccc3)SC2)c1C,nt,8,10,3,15,nt,nt
CN1CCN(CC(=O)N2CCn3c4c(c5cc(C6CCCCC6)ccc53)CCCC42)CC1 (stereo not drawn),36*,nt,41*,nt,nt,54*,54*
Nc1c(C(=O)N2CCN(CCc3ccccc3)CC2)cnn1-c1ccccc1,nt,4,nt,nt,3,nt,nt
COc1cc(C(=O)NCC(C)(C)CNC(=O)c2cc(OC)c(OC)c(OC)c2)cc(OC)c1OC,-1,-4,1,5,-7,nt,nt
CCOC(=O)C1=NOC(C(=O)Nc2cc(C)cc(C)c2)(C(=O)C2CC2)C1 (stereo not drawn),nt,0,nt,nt,1,nt,nt
COc1ccccc1/C=C1\SC(=S)N(CCC(=O)NNC(=O)c2ccccc2O)C1=O,35*,nt,39*,nt,nt,66*,68*
COc1cccc(N=Nc2ccc3cccnc3c2O)c1,58*,21,77*,6,12,33*,77*
COc1ccc(CNCC#Cc2ccc(C)cc2)c(OC)c1,nt,-1,nt,nt,-5,nt,nt
COc1cc(/C=N/NC(N)=O)ccc1OC(=O)c1cccs1,9,-1,7,-1,1,nt,nt
COc1cccc(NS(=O)(=O)c2ccc3c(c2)C2C=CCC2C(c2ccc(C(=O)O)cc2)N3)c1 (stereo not drawn),61*,28,49*,13,10,61*,15
Cc1nn(-c2ccc(F)cc2)c2nc(N)c(C#N)c(-c3cccs3)c12,-2,-17,-21,5,-9,nt,nt
SMILES,pPAFAH FP inh,ABHD4 inh,HTRA1 inh,TCR-CD3 inh,SIAE primary,pPAFAH confirm,HTRA1 conf
C(=Nc1cccc2c(N=Cc3ccco3)cccc12)c1ccco1,45*,nt,39*,nt,nt,3,3
Cc1nc2cc(-c3ccsc3-n3c(C)ccc3C)[nH]n2c(=O)c1Cl,55*,7,38*,7,5,47*,3
C[C@H]1CN(c2ccc(N3CCNC[C@@H]3C)cc2C#N)CCN1Cc1ccccc1,nt,2,nt,12,3,nt,nt
Cc1cc(O)c(Oc2cc(C)cc(O)c2O)c(O)c1,39*,29,64*,13,5,15,81*
O=[N+]([O-])c1ccc(N/N=C/c2cccc(O)c2O)c(S(=O)(=O)N2CCOCC2)c1,45*,24,59*,-11,11,57*,54*
COc1ccc(OC)c(NC(=O)c2cc3c(Cl)nc4ccccc4c3s2)c1,7,4,0,10,3,nt,nt
Cc1ccc(/C=C2\SC(=S)N(/N=C/c3cc([N+](=O)[O-])ccc3O)C2=O)o1,63*,nt,49*,nt,nt,56*,39*
CCCCCCCCCCCCCCCC[n+]1ccc(/C=N/O)cc1,50*,51*,61*,3,68*,40*,81*
COc1ccccc1CN1CCCC(N2CCN(c3ccccc3OC)CC2)C1 (stereo not drawn),nt,3,7,-4,0,nt,nt
COc1cc(C(=S)N2CCN(c3ccccc3Cl)CC2)cc(O)c1O,42*,24,51*,16,2,64*,84*
O/C=c1\ccc2cccc3nc(C(F)(F)F)nc1c23,40*,28,43*,2,17,22,99*
COC(=O)C[C@@H]1CC[C@@H]2[C@@H](COc3ccc(NC(C)=O)cc3C(=O)N2C)O1,nt,3,nt,nt,0,nt,nt
CCOC(=O)C1CCCN(C(=O)C2c3ccccc3Oc3ccccc32)C1 (stereo not drawn),55*,12,53*,5,4,9,-8
C/C(CC(=O)Nc1ccc2ccccc2c1)=N\NC(=O)c1ccc(O)c(O)c1,54*,9,69*,19,7,55*,84*
CCNc1ccc(Br)cc(C(=O)/C=C/c2ccc(Cl)cc2)c1=O,53*,nt,63*,nt,nt,27*,36
Cc1ccc(NCc2ccccc2OCc2ccccc2F)cc1,7,0,-9,-2,-2,nt,nt
COc1ccc(C=NNc2ccc(S(=O)(=O)Nc3ccccc3C(=O)O)cc2[N+](=O)[O-])c(OC)c1,63*,nt,47*,nt,nt,91*,39*
CC(C)C[C@H]1COc2cccc(N3CCSCC3)c2S(=O)(=O)N1,nt,6,nt,6,5,nt,nt
O=C(Nc1ccc(N2CCOCC2)c(Cl)c1)c1c(F)c(F)c(F)c(F)c1F,-4,-4,2,-2,5,nt,nt
CC(=O)Nc1cccc(-c2ccnc3c2CC(C)(C(=O)Nc2cccc(C(C)=O)c2)O3)c1 (stereo not drawn),nt,4,nt,-2,4,nt,nt
